# Screening results from PubChem.
# Only some compounds are listed: those with a hit (about 4.9% of all), similar ones and a draw of the others.
# FLuc stim CS = FLuc activators, initial screening, artefact control for FLuc-dependent activation tests, biochemical, ATPlite luminescence; Luciferin 4-monooxygenase (Photinus pyralis), P08659; ATPlite luciferase biochemical, 10 min; 0 = ATP-free wells, 1 = DMSO control; activation factor at 10 µM; 200,000 tested, under 10 active;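 active means luciferase activation factor, scaled between plate controls, of at least 2 with compound at 10 µM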
# Target sequence (P08659 whole entry, looked up): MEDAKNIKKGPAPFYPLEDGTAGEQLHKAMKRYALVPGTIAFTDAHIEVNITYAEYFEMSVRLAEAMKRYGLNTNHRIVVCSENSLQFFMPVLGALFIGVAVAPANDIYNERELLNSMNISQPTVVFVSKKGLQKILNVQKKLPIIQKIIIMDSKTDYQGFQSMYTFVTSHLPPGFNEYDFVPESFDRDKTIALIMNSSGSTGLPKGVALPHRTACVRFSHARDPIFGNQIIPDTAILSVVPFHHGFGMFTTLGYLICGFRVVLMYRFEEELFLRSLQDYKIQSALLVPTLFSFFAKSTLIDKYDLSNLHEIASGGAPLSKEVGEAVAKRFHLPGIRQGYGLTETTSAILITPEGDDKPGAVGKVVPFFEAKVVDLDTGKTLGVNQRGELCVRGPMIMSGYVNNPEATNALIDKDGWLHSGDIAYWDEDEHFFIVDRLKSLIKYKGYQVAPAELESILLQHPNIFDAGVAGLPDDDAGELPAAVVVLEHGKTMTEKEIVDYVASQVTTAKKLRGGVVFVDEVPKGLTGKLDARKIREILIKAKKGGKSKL
#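 Material: luciferase plus luciferin reagent, cell-free. Medium: PBS buffer for ATP. Also added: ATP substrate, dispensed from a 10.24 µM working solution in PBS. Doses: test compounds dosed from 2 mM stocks in 100% DMSO. Incubation: 10 min post-reagent at room temperature. Technique: light output (luminescence). Read-out basis: luminescence gain marking luciferase activators.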
# FLuc inhib CS = firefly luciferase enzyme inhibitors, primary screen, artefact control for luciferase-based inhibitor screens, biochemical, luminescence, ATPLite; Luciferin 4-monooxygenase (Photinus pyralis), P08659; 10 min; inhibition, % at 10 µM; 200,000 tested, 1.5% active; AID 1006, 2008;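 active means inhibition above about 50% when tested at 10 µM, limit read from the data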
# STAT1 blocker = STAT1 signaling inhibitors, primary screen, cell-based, HTS, luciferase reporter; NIH 3T3 STAT1-luciferase reporter, IFN-gamma, luminescence; inhibition, % at 5.5 µM; AID 920, 2007; 200,000 tested, 0.35% active;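 active means inhibition above a set limit, the mean inhibition across all tested compounds plus 3 SD, cut at about 34% in these data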;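 further: 0% = IFN-gamma with DMSO and 100% = IFN-gamma with 300 µM nifuroxazide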
# STAT3 inh = IL-6 driven STAT3 reporter inhibitors, primary screen, U3A cells, luciferase, luminescence, MLSCN library; IL-6 STAT3-luciferase reporter; host cell line lacks STAT1; inhibition, % at 5.5 µM; 190,000 tested, 0.89% active;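 active means inhibition above the mean inhibition across all screened compounds plus 3 SD, cut at about 44% in these data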;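 further: 0% = DMSO only wells and 100% = 100 µM nifuroxazide control wells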
# STAT3 activator = IL-6 driven STAT3 reporter potentiators, primary screen, U3A cells, luciferase, luminescence, MLSCN library; activation (% of control), % at 5.6 µM; IL-6 STAT3-luciferase reporter; 100% = signal with IL-6 EC80 alone; AID 871, 2007; 190,000 tested, 0.91% active;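 active means activation above the screen-wide mean of compound activation plus 3 SD, cut at about 130% in these data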;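 further: 0% = background luminescence of wells with medium and substrate only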
#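 Material: STAT3-luciferase reporter U3A cells. Controls: IL-6-treated wells, 100% activation. Read-out: % activation versus median of IL-6-stimulated wells. Probe or stimulus: IL-6 stimulus at 33 ng/mL final. Timing: compound 1 h, then IL-6 6 h at 37 °C. Signal: reporter luminescence signal.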
# STAT1 act = STAT1 signaling activators, primary screen, cell-based, HTS, luciferase reporter; NIH 3T3 STAT1-luciferase reporter, IFN-gamma, luminescence; 100% = IFN-gamma alone, no compound; activation (% of control), % at 5.5 µM; 200,000 tested, 2.6% active; AID 932, 2007;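 active means activation above the screen-wide mean activation plus 3 SD, cut at about 130% in these data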;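 further: raw ratio to IFN-gamma control signal so 100% means no change and 0% no light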
# STAT1 act conf = STAT1 signaling activators, confirmation, cell-based, HTS, luciferase reporter; shares compounds with STAT1 act; NIH 3T3 STAT1-luciferase reporter, IFN-gamma potentiation, luminescence; 100% = IFN-gamma EC80 alone, no compound; activation (% of control), % at 5.7 µM; AID 1262, 2008; 1,200 tested, 97% active;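 active means activation above a set limit carried over from the earlier primary STAT1 screen, cut at about 140% in these data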;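 further: simple ratio to median IFN-gamma plus DMSO wells so 0% means no light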
# NFkB act STAT1ct = NF-kB reporter activators, TNF-alpha stimulated, counter-screen for STAT1 activator project, cell-based, HEK293T, luciferase luminescence | shares compounds with STAT1 act | 1,200 tested, 43% active | 100% = TNF-alpha with vehicle only | activation (% of control), % at 5.7 µM;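 active means activation above the mean of solvent-only control wells plus 3 SD, set per campaign, cut at about 130% in these data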;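 further: TNF-alpha given at a submaximal dose yielding about 80% of full reporter signal; values are well signal over median control so 100% means no change and 0% no light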
# STAT3 act STAT1c = STAT3 reporter activation by STAT1 hits, confirmation, counter-screen for STAT1 activator project, U3A cells, luciferase, luminescence; AID 1316, 2008; shares compounds with STAT1 act; activation (% of control), % at 5.7 µM; IL-6; cells lack STAT1; 100 = IL-6 alone, no compound effect; 1,200 tested, 46% active;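 active means activation above the solvent-only control well mean plus 3 SD, set per plate batch, cut at about 110% in these data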;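 further: 0% = no luminescence and 100% = median IL-6 plus DMSO wells; higher means more STAT3 reporter activation so hits are non-selective activators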
# The depositor's hits bear a star; nt = no result shown.
SMILES,FLuc stim CS,FLuc inhib CS,STAT1 blocker,STAT3 inh,STAT3 activator,STAT1 act,STAT1 act conf,NFkB act STAT1ct,STAT3 act STAT1c
Cc1nn(-c2ccccc2)c(N)c1N=Nc1ccc(Cl)cc1,1,-2.8,-61.1,10.8,93.0,155.1*,182.9*,129.1,107.8
CC(=O)NCCc1nc2ccccc2n1CCc1ccccc1,1,-0.3,-2.2,7.0,96.9,100.1,nt,nt,nt
c1ccc(-c2ccc(SCc3cccnc3)nn2)nc1,0.9,13.7,-25.5,-0.7,103.5,122.4,nt,nt,nt
Cc1cc(C)c2c(N)c(C(=O)NC3CC3)sc2n1,1,2.6,-4.3,34.2,73.4,103.9,nt,nt,nt
N#CC1=C(SCC(=O)c2ccccc2)NC2=C(C(=O)CCC2)C1c1ccco1 (stereo not given),1,2.1,-62.7,-12.7,114.5,155.7*,165.7*,128.3,105.7
O=c1cc(-c2ccccc2)[nH]c2cc(Cl)ccc12,1,-0.3,-6.0,-28.2,121.1,105.5,nt,nt,nt
Cc1ccsc1/C=N/NC(=O)c1ccco1,0.9,12.7,-0.9,14.6,88.5,100.8,nt,nt,nt
Cc1cccn2c1nc(=S)n2C(=O)c1ccco1,0.1,85.1*,-119.5,-9.5,111.8,208.5*,256.4*,175.7*,134.8*
CC(=O)Nc1ccc(C(=O)N(C)C(C(=O)Nc2ccccc2)c2ccccn2)cc1 (stereo not given),1.1,-5.7,5.0,0.6,99.8,95.5,nt,nt,nt
CC(=O)Nc1cccc(-c2csc(Nc3ncccn3)n2)c1,0.6,40.4,-166.8,15.2,89.2,252.3*,304.0*,130.3,112.9*
COc1ccc2cc(CCNC(=O)c3cccs3)c(=O)[nH]c2c1,1,-3.9,-65.1,3.1,97.2,159.1*,192.7*,140.3*,109.9
COc1ccc(C(=O)Nc2nc3ccccc3s2)cc1OC,0.8,21.3,-82.3,-7.5,108.4,174.1*,227.0*,154.6*,113.8*
O=C(O)C1CCC(Cn2c(SCc3cc(=O)n4ccccc4n3)nc3ccsc3c2=O)CC1 (stereo not given),1,-1.2,5.8,4.2,101.9,92.8,nt,nt,nt
O=S(=O)(Nc1nc2ccccc2nc1Cl)c1ccc(Br)cc1,1,-1.3,6.2,2.5,99.3,92.1,nt,nt,nt
Cc1cccc(NCc2nc3ccccc3n2Cc2ccccc2)c1,1.1,-5.6,-4.3,8.3,97.9,104.0,nt,nt,nt
COc1ccc(NC(=O)/C(Cl)=C(/Cl)S(=O)Cc2ccccc2)cn1 (stereo not given),1,-1.7,-112.4,7.9,99.0,203.8*,335.6*,48.2,105.3
C=CCC(C=C)[N+]1(CC(=O)OC)CCCCC1 (stereo not given),1,-4.0,-7.3,5.8,102.5,104.8,nt,nt,nt
CC(C)[C@H](NS(=O)(=O)c1ccc2c(c1)OCCO2)C(=O)OCC(=O)Nc1cc(Cl)ccc1Cl,1,-4.6,8.1,14.4,91.5,92.7,nt,nt,nt
Cc1ccc(Nc2cc(C)nn2-c2nc(C)cc(=O)[nH]2)cc1,1.1,-5.2,-146.0,8.3,95.6,232.2*,181.3*,167.2*,87.8
COc1cc(-c2cc(C(=O)N3CCN(c4ccccn4)CC3)c3ccccc3n2)cc(OC)c1OC,nt,nt,22.5,7.1,98.5,79.4,nt,nt,nt
